# Measurements as given in ChEMBL document CHEMBL2040780, “Antiarrhythmic properties of phenylpiperazine derivatives of phenytoin with α₁-adrenoceptor affinities” (Bioorg Med Chem, 2012).
# System: Rattus norvegicus
# Assay: Antiarrhythmic activity in Wistar rat assessed as effect on heart beat at 10 mg/kg, iv after 1 min
# Type: functional
# Details: not given
# In short: (§1)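 Male Wistar rats (180–250 g), anaesthetised with thiopental 60 mg/kg ip. Standard lead II ECG recorded at 50 mm/s just before dosing and at 1, 5 and 15 min after. Heart rate and P–Q, Q–T and QRS intervals were read. n=6 per group, mean ± SEM, one-way ANOVA.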
row,Structure (SMILES),Activity
1,CN1C(=O)N(CC(O)CN2CCN(c3ccccc3)CC2)C(c2ccccc2)(c2ccccc2)C1=O.Cl (racemic),270 min⁻¹
2,COC(=O)CN1C(=O)N(CC(O)CN2CCN(c3ccccc3F)CC2)C(c2ccccc2)(c2ccccc2)C1=O.Cl (racemic),284 min⁻¹

# System: Rattus norvegicus
# Assay: Cardiotoxicity in Wistar rat assessed as effect on QRS interval at 10 mg/kg, iv after 5 mins
# Type: toxicity, organism-based
# Design: dose 10 mg/kg, route intravenous
# Details: in vivo
# In short: as §1
row,Structure (SMILES),Activity
1,CN1C(=O)N(CC(O)CN2CCN(c3ccccc3)CC2)C(c2ccccc2)(c2ccccc2)C1=O.Cl (racemic),20 ms
2,COC(=O)CN1C(=O)N(CC(O)CN2CCN(c3ccccc3F)CC2)C(c2ccccc2)(c2ccccc2)C1=O.Cl (racemic),17 ms

# System: Rattus norvegicus
# Assay: Cardiotoxicity in Wistar rat assessed as effect on P-Q interval at 10 mg/kg, iv after 15 mins
# Type: toxicity, organism-based
# Design: dose 10 mg/kg, route intravenous
# Details: in vivo, 0.25 h
# In short: as §1
row,Structure (SMILES),Activity
1,CN1C(=O)N(CC(O)CN2CCN(c3ccccc3)CC2)C(c2ccccc2)(c2ccccc2)C1=O.Cl (racemic),59 ms
2,COC(=O)CN1C(=O)N(CC(O)CN2CCN(c3ccccc3F)CC2)C(c2ccccc2)(c2ccccc2)C1=O.Cl (racemic),58 ms

# System: Rattus norvegicus
# Assay: Cardiotoxicity in Wistar rat assessed as effect on QRS interval at 10 mg/kg, iv after 1 min
# Type: toxicity, organism-based
# Design: dose 10 mg/kg, route intravenous
# Details: in vivo
# In short: as §1
row,Structure (SMILES),Activity
1,CN1C(=O)N(CC(O)CN2CCN(c3ccccc3)CC2)C(c2ccccc2)(c2ccccc2)C1=O.Cl (racemic),23 ms
2,COC(=O)CN1C(=O)N(CC(O)CN2CCN(c3ccccc3F)CC2)C(c2ccccc2)(c2ccccc2)C1=O.Cl (racemic),17 ms

# System: Rattus norvegicus
# Assay: Cardiotoxicity in Wistar rat assessed as effect on Q-T interval at 10 mg/kg, iv after 1 min
# Type: toxicity, organism-based
# Design: dose 10 mg/kg, route intravenous
# Details: in vivo
# In short: as §1
row,Structure (SMILES),Activity
1,CN1C(=O)N(CC(O)CN2CCN(c3ccccc3)CC2)C(c2ccccc2)(c2ccccc2)C1=O.Cl (racemic),109 ms
2,COC(=O)CN1C(=O)N(CC(O)CN2CCN(c3ccccc3F)CC2)C(c2ccccc2)(c2ccccc2)C1=O.Cl (racemic),86 ms

# System: Rattus norvegicus
# Assay: Hypotensive activity in normotensive Wistar rat assessed as decrease in diastolic blood pressure at 2.5 to 10 mg/kg, iv at 1 min
# Type: organism-based, Artery
# Design: dose 2.5-10 mg/kg, route intravenous
# Details: in vivo
# In short: (§2)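 Right carotid artery cannulated with heparin-saline-filled tubing for blood pressure recording. After 5 min stabilisation, compound injected iv into the caudal vein (2.5–10 mg/kg, 1 ml/kg). Systolic and diastolic pressure followed for 60 min. n=6 per group, mean ± SEM, one-way ANOVA.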
row,Structure (SMILES),Activity
1,CN1C(=O)N(CC(O)CN2CCN(c3ccccc3)CC2)C(c2ccccc2)(c2ccccc2)C1=O.Cl (racemic),Toxic
2,COC(=O)CN1C(=O)N(CC(O)CN2CCN(c3ccccc3F)CC2)C(c2ccccc2)(c2ccccc2)C1=O.Cl (racemic),Toxic

# System: Rattus norvegicus
# Assay: Cardiotoxicity in Wistar rat assessed as effect on QRS interval at 10 mg/kg, iv after 15 mins
# Type: toxicity, organism-based
# Design: dose 10 mg/kg, route intravenous
# Details: in vivo, 0.25 h
# In short: as §1
row,Structure (SMILES),Activity
1,CN1C(=O)N(CC(O)CN2CCN(c3ccccc3)CC2)C(c2ccccc2)(c2ccccc2)C1=O.Cl (racemic),18 ms
2,COC(=O)CN1C(=O)N(CC(O)CN2CCN(c3ccccc3F)CC2)C(c2ccccc2)(c2ccccc2)C1=O.Cl (racemic),15 ms

# System: Rattus norvegicus
# Assay: Cardiotoxicity in Wistar rat assessed as effect on Q-T interval at 10 mg/kg, iv after 5 mins
# Type: toxicity, organism-based
# Design: dose 10 mg/kg, route intravenous
# Details: in vivo
# In short: as §1
row,Structure (SMILES),Activity
1,CN1C(=O)N(CC(O)CN2CCN(c3ccccc3)CC2)C(c2ccccc2)(c2ccccc2)C1=O.Cl (racemic),79 ms
2,COC(=O)CN1C(=O)N(CC(O)CN2CCN(c3ccccc3F)CC2)C(c2ccccc2)(c2ccccc2)C1=O.Cl (racemic),82 ms

# System: Rattus norvegicus
# Assay: Cardiotoxicity in Wistar rat assessed as effect on Q-T interval at 10 mg/kg, iv after 15 mins
# Type: toxicity, organism-based
# Design: dose 10 mg/kg, route intravenous
# Details: in vivo, 0.25 h
# In short: as §1
row,Structure (SMILES),Activity
1,CN1C(=O)N(CC(O)CN2CCN(c3ccccc3)CC2)C(c2ccccc2)(c2ccccc2)C1=O.Cl (racemic),74 ms
2,COC(=O)CN1C(=O)N(CC(O)CN2CCN(c3ccccc3F)CC2)C(c2ccccc2)(c2ccccc2)C1=O.Cl (racemic),71 ms

# System: Rattus norvegicus
# Assay: Hypotensive activity in normotensive Wistar rat assessed as decrease in diastolic blood pressure at 2.5 to 10 mg/kg, iv after 1 min measured up to 60 mins
# Type: organism-based, Artery
# Design: dose 2.5-10 mg/kg, route intravenous
# Details: in vivo
# In short: as §2
row,Structure (SMILES),Activity
1,CN1C(=O)N(CC(O)CN2CCN(c3ccccc3)CC2)C(c2ccccc2)(c2ccccc2)C1=O.Cl (racemic),Non-toxic
2,COC(=O)CN1C(=O)N(CC(O)CN2CCN(c3ccccc3F)CC2)C(c2ccccc2)(c2ccccc2)C1=O.Cl (racemic),Non-toxic

# System: Rattus norvegicus
# Assay: Antiarrhythmic activity in Wistar rat assessed as effect on heart beat at 10 mg/kg, iv after 15 mins
# Type: functional
# Details: not given
# In short: as §1
row,Structure (SMILES),Activity
1,CN1C(=O)N(CC(O)CN2CCN(c3ccccc3)CC2)C(c2ccccc2)(c2ccccc2)C1=O.Cl (racemic),263 min⁻¹
2,COC(=O)CN1C(=O)N(CC(O)CN2CCN(c3ccccc3F)CC2)C(c2ccccc2)(c2ccccc2)C1=O.Cl (racemic),281 min⁻¹

# System: Rattus norvegicus
# Assay: Hypotensive activity in normotensive Wistar rat assessed as decrease in systolic blood pressure at 2.5 to 10 mg/kg, iv at 1 min
# Type: organism-based, Artery
# Design: dose 2.5-10 mg/kg, route intravenous
# Details: in vivo
# In short: as §2
row,Structure (SMILES),Activity
1,CN1C(=O)N(CC(O)CN2CCN(c3ccccc3)CC2)C(c2ccccc2)(c2ccccc2)C1=O.Cl (racemic),Toxic
2,COC(=O)CN1C(=O)N(CC(O)CN2CCN(c3ccccc3F)CC2)C(c2ccccc2)(c2ccccc2)C1=O.Cl (racemic),Toxic

# Target: T1, Adrenergic receptor alpha-1 (Rattus norvegicus, UniProt P15823+P23944+P43140)
# T1 sequence (P15823 whole entry): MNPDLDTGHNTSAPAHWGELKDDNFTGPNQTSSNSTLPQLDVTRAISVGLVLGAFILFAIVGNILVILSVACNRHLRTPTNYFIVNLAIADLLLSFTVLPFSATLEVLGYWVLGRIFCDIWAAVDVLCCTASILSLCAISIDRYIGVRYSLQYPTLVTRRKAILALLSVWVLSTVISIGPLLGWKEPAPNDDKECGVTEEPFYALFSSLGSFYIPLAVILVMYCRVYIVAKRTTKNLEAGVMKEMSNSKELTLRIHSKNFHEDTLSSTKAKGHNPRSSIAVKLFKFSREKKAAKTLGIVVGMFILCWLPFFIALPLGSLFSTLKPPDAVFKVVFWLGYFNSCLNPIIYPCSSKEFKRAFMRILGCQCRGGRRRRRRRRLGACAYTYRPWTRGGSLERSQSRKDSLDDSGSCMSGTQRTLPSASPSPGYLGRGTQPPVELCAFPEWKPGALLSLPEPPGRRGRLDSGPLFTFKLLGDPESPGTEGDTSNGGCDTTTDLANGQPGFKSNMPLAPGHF
# T1 sequence (P23944 whole entry): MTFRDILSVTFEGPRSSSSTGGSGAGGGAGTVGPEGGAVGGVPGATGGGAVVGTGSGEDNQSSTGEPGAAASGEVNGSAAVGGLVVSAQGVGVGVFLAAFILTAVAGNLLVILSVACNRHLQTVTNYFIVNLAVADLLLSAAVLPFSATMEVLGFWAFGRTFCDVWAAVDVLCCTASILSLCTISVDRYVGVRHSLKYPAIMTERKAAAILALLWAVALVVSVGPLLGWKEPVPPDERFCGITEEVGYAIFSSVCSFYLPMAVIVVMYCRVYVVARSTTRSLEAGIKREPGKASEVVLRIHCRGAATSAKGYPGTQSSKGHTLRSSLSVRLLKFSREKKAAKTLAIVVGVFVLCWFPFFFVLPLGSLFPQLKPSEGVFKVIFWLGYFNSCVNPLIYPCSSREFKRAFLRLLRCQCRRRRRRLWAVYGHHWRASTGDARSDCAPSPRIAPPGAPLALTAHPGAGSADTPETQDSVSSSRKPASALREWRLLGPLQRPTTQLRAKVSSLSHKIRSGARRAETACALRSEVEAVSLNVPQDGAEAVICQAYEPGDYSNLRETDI
# T1 sequence (P43140 whole entry): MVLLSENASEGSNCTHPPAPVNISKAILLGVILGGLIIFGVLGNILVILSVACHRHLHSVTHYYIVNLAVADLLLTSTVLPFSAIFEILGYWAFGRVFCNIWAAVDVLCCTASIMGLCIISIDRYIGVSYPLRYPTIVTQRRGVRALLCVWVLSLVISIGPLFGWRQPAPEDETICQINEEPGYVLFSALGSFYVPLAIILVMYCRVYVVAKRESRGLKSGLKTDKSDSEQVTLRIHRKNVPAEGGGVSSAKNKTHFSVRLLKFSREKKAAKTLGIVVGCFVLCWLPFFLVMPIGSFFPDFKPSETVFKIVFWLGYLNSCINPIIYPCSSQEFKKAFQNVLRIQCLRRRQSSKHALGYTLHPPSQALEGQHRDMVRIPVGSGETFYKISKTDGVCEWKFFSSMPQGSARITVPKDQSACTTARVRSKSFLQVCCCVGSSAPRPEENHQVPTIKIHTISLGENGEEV
# Assay: Displacement of [3H]prazosin from alpha1 adrenoceptor in rat cerebral cortex after 30 mins by microbeta scintillation counting
# Type: tissue-based
# Details: not given
# In short: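 Rat cerebral cortex homogenised in ice-cold 50 mM Tris-HCl (pH 7.6 at 25 °C), washed twice at 20000×g and resuspended at 10 mg wet weight/ml. Incubated with [3H]prazosin (19.5 Ci/mmol) and test compound for 30 min at 25 °C. Nonspecific binding defined with 10 µM phentolamine. GF/B filtration, scintillation counting, three-parameter logistic competition fit.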
Structure (SMILES),Ki,pKi
COc1ccccc1N1CCN(CCCN2C(=O)N(C)C(=O)C2(c2ccccc2)c2ccccc2)CC1.Cl,0.4129 µM,6.38
CCOc1ccccc1N1CCN(CCCN2C(=O)N(C(C)C(=O)OC)C(=O)C2(c2ccccc2)c2ccccc2)CC1.Cl (stereo not given),0.4012 µM,6.4
CN1C(=O)N(CC(O)CN2CCN(c3ccccc3)CC2)C(c2ccccc2)(c2ccccc2)C1=O.Cl (racemic),0.5423 µM,6.27
COC(=O)CN1C(=O)N(CC(O)CN2CCN(c3ccccc3F)CC2)C(c2ccccc2)(c2ccccc2)C1=O.Cl (racemic),3.3 µM,5.48

# System: Rattus norvegicus
# Assay: Antiarrhythmic activity in Wistar rat assessed as effect on heart beat at 10 mg/kg, iv after 5 mins
# Type: functional
# Details: not given
# In short: as §1
row,Structure (SMILES),Activity
1,CN1C(=O)N(CC(O)CN2CCN(c3ccccc3)CC2)C(c2ccccc2)(c2ccccc2)C1=O.Cl (racemic),260 min⁻¹
2,COC(=O)CN1C(=O)N(CC(O)CN2CCN(c3ccccc3F)CC2)C(c2ccccc2)(c2ccccc2)C1=O.Cl (racemic),256 min⁻¹

# System: Rattus norvegicus
# Assay: Cardiotoxicity in Wistar rat assessed as effect on P-Q interval at 10 mg/kg, iv after 5 mins
# Type: toxicity, organism-based
# Design: dose 10 mg/kg, route intravenous
# Details: in vivo
# In short: as §1
row,Structure (SMILES),Activity
1,CN1C(=O)N(CC(O)CN2CCN(c3ccccc3)CC2)C(c2ccccc2)(c2ccccc2)C1=O.Cl (racemic),59 ms
2,COC(=O)CN1C(=O)N(CC(O)CN2CCN(c3ccccc3F)CC2)C(c2ccccc2)(c2ccccc2)C1=O.Cl (racemic),61 ms

# System: Rattus norvegicus
# Assay: Cardiotoxicity in Wistar rat assessed as effect on P-Q interval at 10 mg/kg, iv after 1 min
# Type: toxicity, organism-based
# Design: dose 10 mg/kg, route intravenous
# Details: in vivo
# In short: as §1
row,Structure (SMILES),Activity
1,CN1C(=O)N(CC(O)CN2CCN(c3ccccc3)CC2)C(c2ccccc2)(c2ccccc2)C1=O.Cl (racemic),66 ms
2,COC(=O)CN1C(=O)N(CC(O)CN2CCN(c3ccccc3F)CC2)C(c2ccccc2)(c2ccccc2)C1=O.Cl (racemic),66 ms

# System: Rattus norvegicus
# Assay: Hypotensive activity in normotensive Wistar rat assessed as decrease in systolic blood pressure at 2.5 to 10 mg/kg, iv after 1 min measured up to 60 mins
# Type: organism-based, Artery
# Design: dose 2.5-10 mg/kg, route intravenous
# Details: in vivo
# In short: as §2
row,Structure (SMILES),Activity
1,CN1C(=O)N(CC(O)CN2CCN(c3ccccc3)CC2)C(c2ccccc2)(c2ccccc2)C1=O.Cl (racemic),Non-toxic
2,COC(=O)CN1C(=O)N(CC(O)CN2CCN(c3ccccc3F)CC2)C(c2ccccc2)(c2ccccc2)C1=O.Cl (racemic),Non-toxic
